ChEMBL document CHEMBL4368918, “Structure-Based Design of Inhibitors Selective for Human Proteasome β2c or β2i Subunits” (J Med Chem, 2019)
pIC50: −log10 of the molar value. Calls of active or inactive are those of the source. No cut-off for these calls is given here.

How the values were obtained:
[1] = biological target: T1, Proteasome subunit beta type-10 (Homo sapiens, UniProt P40306); experiment: Inhibition of 20S immunoproteasome beta 2 (unknown origin) by cell based ABPP assay
T1 sequence (P40306 whole entry): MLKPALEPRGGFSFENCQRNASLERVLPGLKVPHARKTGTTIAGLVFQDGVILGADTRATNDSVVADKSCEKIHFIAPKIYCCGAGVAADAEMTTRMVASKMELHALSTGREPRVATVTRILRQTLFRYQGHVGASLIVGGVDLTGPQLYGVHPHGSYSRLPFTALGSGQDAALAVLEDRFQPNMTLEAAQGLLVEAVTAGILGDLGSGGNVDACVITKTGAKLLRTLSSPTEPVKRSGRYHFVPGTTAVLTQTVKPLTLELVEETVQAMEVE
Procedure, shortened: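 Living RPMI-8226 cells, (5–8) ×10^5 cells/mL, exposed to inhibitor 1 h at 37 °C, washed, lysed in digitonin buffer 1 h on ice; residual activity labelled with cocktail ABPs, SDS-PAGE in-gel fluorescence, bands divided by mock, Coomassie staining to correct loading. IC50 from mean of three independent experiments.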

[2] = biological target: Proteasome Macropain subunit (Homo sapiens) (UniProt P49721); experiment: Inhibition of Morp-Ala-Tyr(O-C2H4-BODIPY(FL))-1-DecAla-EK binding to 20S constitutive proteasome beta 2 in human Raji cell lysates at 0.3 uM in presence of 3-probe mixture by competitive ABPP assay; format: subcellular; conditions: Lysate
[3] = biological target: T2, Proteasome Macropain subunit MB1 (Homo sapiens, UniProt P28074); experiment: Inhibition of 20S constitutive proteasome beta 5 chymotrypsin-like activity in human RPMI8226 cell lysates after 1 hr by coomassie brilliant blue staining-based fluorescence assay; format: subcellular, Lysate
T2 sequence (P28074 whole entry): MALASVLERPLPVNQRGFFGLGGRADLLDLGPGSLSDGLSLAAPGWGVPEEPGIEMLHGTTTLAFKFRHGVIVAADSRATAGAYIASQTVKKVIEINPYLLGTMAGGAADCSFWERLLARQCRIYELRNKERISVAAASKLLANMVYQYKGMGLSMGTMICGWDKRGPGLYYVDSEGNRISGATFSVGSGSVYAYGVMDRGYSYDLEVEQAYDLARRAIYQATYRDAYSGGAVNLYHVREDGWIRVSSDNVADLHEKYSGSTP
Procedure, shortened: (§1)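 Cells at (5–8)×10⁵ cells/mL were exposed to inhibitor for 1 h at 37 °C, washed in PBS and lysed on ice for 1 h in digitonin/ATP buffer. Residual activity was read by cocktail-ABP labeling, SDS-PAGE and fluorescence densitometry relative to mock, with Coomassie staining correcting for loading. IC50 came from three independent experiments.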

[4] = biological target: T3, Proteasome subunit beta type-10 (Homo sapiens) (UniProt P40306); experiment: Inhibition of Morp-Ala-Tyr(O-C2H4-BODIPY(FL))-1-DecAla-EK binding to 20S immunoproteasome beta 2 in human Raji cell lysates at 0.3 uM in presence of 3-probe mixture by competitive ABPP assay; format: subcellular; conditions: Lysate
T3 sequence (whole entry): T1 sequence (P40306 whole entry)

[5] = biological target: T1, Proteasome subunit beta type-10; experiment: Inhibition of 20S immunoproteasome beta 2 in human Raji cell lysates after 1 hr by competitive ABPP assay; format: subcellular, Lysate
[6] = biological target: T1, Proteasome subunit beta type-10; experiment: Inhibition of 20S immunoproteasome beta 2 in human RPMI8226 cell lysates after 1 hr by coomassie brilliant blue staining-based fluorescence assay; format: subcellular, Lysate
[7] = biological target: T4, Proteasome subunit beta type-9 (Homo sapiens, UniProt P28065); experiment: Inhibition of 20S immunoproteasome beta 1 in human Raji cell lysates after 1 hr by competitive ABPP assay; format: subcellular, Lysate
T4 sequence (P28065 whole entry): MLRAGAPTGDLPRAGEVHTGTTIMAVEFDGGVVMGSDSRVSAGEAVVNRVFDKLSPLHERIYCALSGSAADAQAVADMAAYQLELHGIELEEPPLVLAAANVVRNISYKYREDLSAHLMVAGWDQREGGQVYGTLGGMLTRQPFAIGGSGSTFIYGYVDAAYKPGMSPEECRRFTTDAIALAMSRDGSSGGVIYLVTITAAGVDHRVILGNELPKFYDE
Procedure, shortened: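 Raji cells were sonicated in 3 volumes of Tris pH 7.5 lysis buffer containing DTT, MgCl₂, sucrose, 2 mM ATP and 0.05% digitonin. Lysate (5 μg protein, in buffer with 2 mM ATP and glycerol) was preincubated with inhibitor for 1 h at 37 °C, then with a cocktail of three fluorescent ABPs for 1 h. […] In-gel fluorescence densitometry was normalized to mock. IC50 came from the mean of three experiments.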

[8] = biological target: T5, Proteasome subunit beta type-8 (Homo sapiens, UniProt P28062); experiment: Inhibition of 20S immunoproteasome beta 5 in human RPMI8226 cell lysates after 1 hr by coomassie brilliant blue staining-based fluorescence assay; format: subcellular, Lysate
T5 sequence (P28062 whole entry): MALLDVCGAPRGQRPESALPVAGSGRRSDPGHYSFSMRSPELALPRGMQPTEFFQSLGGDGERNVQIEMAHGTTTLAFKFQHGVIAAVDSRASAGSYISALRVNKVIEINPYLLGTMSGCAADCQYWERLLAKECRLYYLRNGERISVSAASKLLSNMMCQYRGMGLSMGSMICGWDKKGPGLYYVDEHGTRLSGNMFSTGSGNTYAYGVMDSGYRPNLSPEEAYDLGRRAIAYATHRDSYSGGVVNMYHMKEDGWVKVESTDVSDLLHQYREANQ
Procedure, shortened: as §1, with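 “Living RPMI-8226 cells were grown in RPMI-1640 with 10% FCS. Cells” for “Cells”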

[9] = biological target: T3, Proteasome subunit beta type-10 (Homo sapiens); experiment: Inhibition of Morp-Ala-Tyr(O-C2H4-BODIPY(FL))-1-DecAla-EK binding to immunoproteasome beta 2 in human Raji cell lysates at 0.3 uM by competitive ABPP assay; format: subcellular; conditions: Lysate
Procedure, shortened: (§2)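 Raji lysate was preincubated with inhibitor, then labeled with the BODIPY(FL) probe alone. β2i labeling was read by in-gel fluorescence at Cy2 settings after SDS-PAGE.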

[10] = biological target: Proteasome Macropain subunit (Homo sapiens) (UniProt P49721); conditions: Raji, Lysate, 1 uM
[11] = biological target: T4, Proteasome subunit beta type-9; experiment: Inhibition of 20S immunoproteasome beta 1 in human RPMI8226 cell lysates after 1 hr by coomassie brilliant blue staining-based fluorescence assay; format: subcellular, Lysate
Procedure, shortened: as §1, with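 “Living RPMI-8226 cells were grown in RPMI-1640 with 10% FCS. Cells” for “Cells”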

[12] = biological target: T5, Proteasome subunit beta type-8; experiment: Inhibition of 20S immunoproteasome beta 5 in human Raji cell lysates after 1 hr by competitive ABPP assay; format: subcellular, Lysate
[13] = biological target: T3, Proteasome subunit beta type-10 (Homo sapiens); experiment: Inhibition of Morp-Ala-Tyr(O-C2H4-BODIPY(FL))-1-DecAla-EK binding to immunoproteasome beta 2 in human Raji cell lysates at 0.1 uM by competitive ABPP assay; format: subcellular; conditions: Lysate; procedure, shortened: as §2
[14] = biological target: T3, Proteasome subunit beta type-10 (Homo sapiens); experiment: Inhibition of Morp-Ala-Tyr(O-C2H4-BODIPY(FL))-1-DecAla-EK binding to 20S immunoproteasome beta 2 in human Raji cell lysates at 1 uM in presence of 3-probe mixture by competitive ABPP assay; format: subcellular; conditions: Lysate

`CC(C)C[C@H](NC(=O)[C@H](Cc1ccccc1)N=[N+]=[N-])C(=O)N[C@@H](C)C(=O)N[C@H](/C=C/S(C)(=O)=O)Cc1ccc(CN)cc1` was tested, and the pIC50 [1] was 6.49, the inhibition [2] was “Active” and the pIC50 [3] was less than 5.00. The inhibition [4] was “Active”, the pIC50 [5] was 6.85 and the pIC50 [6] was less than 5.00. For the same compound, the pIC50 [7] was less than 4.00, the pIC50 [8] was less than 5.00 and the inhibition [9] was “Active”.
For `CC(C)C[C@H](NC(=O)[C@H](Cc1ccccc1)N=[N+]=[N-])C(=O)N[C@@H](CC(C)C)C(=O)N[C@H](/C=C/S(C)(=O)=O)Cc1ccc(CN)cc1`, the inhibition [10] was “Active”, the pIC50 [11] was less than 5.00 and the pIC50 [12] was 5.93. For the same compound, the inhibition [13] was “Active”, the pIC50 [5] was 7.70 and the pIC50 [6] was 6.39. For the same compound, the pIC50 [8] was less than 5.00 and the inhibition [14] was “Active”.
